How the values were obtained:
[1] = target: Recombinant TryR from T. brucei (Trypanosoma brucei brucei, UniProt P39051); test: DTNB-coupled colourimetric TryR screening/potency assay; format: biochemical
[2] = tested on: bloodstream form T. brucei brucei single marker; test: Trypanosome growth assay; format: cell-based; conditions: Trypanosoma brucei, 73 h, read-out: EC50 Parasite
In short: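 Bloodstream-form T. b. brucei single marker in HMI9-T with 10% FCS, 2000 cells/well, added to plates pre-stamped with test compound; media-only column as blank. Ten points from 15 μm to 0.5 nm or 50 μm to 2 nm; final DMSO 0.5%. Incubated 69 h at 37°C, 5% CO2, then resazurin (final 50 μm) for 4 h; fluorescence at ex 528/em 590 nm.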

[3] = target: T1, human glutathione reductase (Homo sapiens, UniProt P00390); test: Glutathione reductase; format: biochemical
T1 sequence (P00390 44-522): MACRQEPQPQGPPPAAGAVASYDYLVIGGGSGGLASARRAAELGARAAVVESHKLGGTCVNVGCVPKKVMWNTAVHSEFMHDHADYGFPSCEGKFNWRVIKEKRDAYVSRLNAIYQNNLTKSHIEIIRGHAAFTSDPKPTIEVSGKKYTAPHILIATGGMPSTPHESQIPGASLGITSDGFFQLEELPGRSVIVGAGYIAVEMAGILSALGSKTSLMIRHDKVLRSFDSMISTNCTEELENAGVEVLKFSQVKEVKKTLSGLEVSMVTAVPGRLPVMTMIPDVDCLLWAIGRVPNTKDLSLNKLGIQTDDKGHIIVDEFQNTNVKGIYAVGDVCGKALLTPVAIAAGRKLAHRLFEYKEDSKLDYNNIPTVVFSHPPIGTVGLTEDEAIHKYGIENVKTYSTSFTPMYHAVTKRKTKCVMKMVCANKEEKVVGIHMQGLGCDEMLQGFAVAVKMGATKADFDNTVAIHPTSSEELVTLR

TryR = TryR (Trypanosoma brucei brucei, UniProt P39051); test: Mode of inhibition studies on TryR; format: biochemical; conditions: for Inhibitor constants Ki′: T[S]2 varied, mixed inhibition, second constant; for Mode of inhibiton: TryR, global nonlinear fit of 1/v vs 1/[S] data
In short: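 TryR with 150 μm NADPH, 50 μm DTNB, 20 mU/mL enzyme in 40 mm HEPES, 1 mm EDTA, pH 7.4. Three test-compound levels plus an inhibitor-free row. Started with T[S]2 over 12 points, 500 to 5.8 μm. NADPH was also varied at fixed T[S]2. Rates from linear A412 rise, inspected as 1/v vs 1/[S], then globally fitted to competitive, mixed or uncompetitive equations.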

Chain of TryR (P39051 whole entry): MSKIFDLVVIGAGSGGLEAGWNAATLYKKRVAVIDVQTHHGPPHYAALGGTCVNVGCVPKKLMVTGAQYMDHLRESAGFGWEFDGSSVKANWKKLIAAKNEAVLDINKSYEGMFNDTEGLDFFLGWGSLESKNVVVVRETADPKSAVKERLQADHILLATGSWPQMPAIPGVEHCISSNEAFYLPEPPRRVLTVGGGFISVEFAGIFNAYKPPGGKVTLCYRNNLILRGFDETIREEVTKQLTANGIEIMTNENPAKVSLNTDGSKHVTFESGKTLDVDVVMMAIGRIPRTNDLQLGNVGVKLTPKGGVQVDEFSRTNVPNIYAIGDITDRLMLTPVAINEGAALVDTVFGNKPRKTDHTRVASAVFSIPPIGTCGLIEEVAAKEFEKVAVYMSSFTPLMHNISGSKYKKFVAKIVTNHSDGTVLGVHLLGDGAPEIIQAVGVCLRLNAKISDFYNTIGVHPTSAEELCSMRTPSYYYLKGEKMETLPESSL
Chain of Recombinant TryR from T. brucei (P39051 whole entry): as above

Q: `Cc1ccc(-c2cc(C(=O)NCCN(C)C)c3cc(Br)ccc3n2)o1` [Compound 1, 6-Bromo-N-(2-(dimethylamino)ethyl)-2-(5-methylfuran-2-yl)quinoline-4-carboxamide] was tested. Which IC50 [1] did it give?
A: The IC50 was 1.7 µM.

Q: And the EC50 [2]?
A: Its EC50 is 10.3 µM.

Q: What about the IC50 [3] of the same compound?
A: Its IC50 is > 100 µM.

Q: And the Ki (TryR)?
A: Its Ki is 1.6 ± 0.2 µM.

Q: What about the “Inhibitor constants Ki′” value (TryR) of the same compound?
A: Its value is 3.2 ± 0.3 µM.

Q: And the Mode of inhibiton (TryR)?
A: Its Mode of inhibiton is “linear mixed”.

Q: Which IC50 [1] does the source give for `CNCCNC(=O)c1cc(-c2ccc(C)o2)nc2ccc(Br)cc12` [Compound 2, 6-Bromo-N-(2-(methylamino)ethyl)-2-(5-methylfuran-2-yl)quinoline-4-carboxamide] here?
A: The IC50 was 1.1 µM.

Q: And the EC50 [2]?
A: Its EC50 is 6 µM.

Q: Which IC50 [1] does the source give for `Cc1ccc(-c2cc(C(=O)NCC[N+](C)(C)C)c3cc(Br)ccc3n2)o1` [Compound 3, 6-Bromo-N,N,N-trimethyl-2-(2-(5-methylfuran-2-yl)quinoline-4-carboxamido)ethanaminium iodide] here?
A: The IC50 was 1.2 µM.

Q: What about the EC50 [2] of the same compound?
A: The EC50 was > 50 µM.

Q: How did the IC50 [1] turn out when `Cc1ccc(-c2cc(C(=O)NCCN3CCOCC3)c3cc(Br)ccc3n2)o1` [Compound 4, 6-Bromo-2-(5-methylfuran-2-yl)-N-(2-morpholinoethyl)quinoline-4-carboxamide] was run?
A: Its IC50 is 4.2 µM.

Q: And the EC50 [2]?
A: Its EC50 is 25.6 µM.

Q: What about the IC50 [3] of the same compound?
A: Its IC50 is 74.2 µM.

Q: What about the Ki (TryR) of the same compound?
A: The Ki was 3 ± 0.2 µM.

Q: What about the “Inhibitor constants Ki′” value (TryR) of the same compound?
A: Its value is 4.3 ± 0.3 µM.

Q: What about the Mode of inhibiton (TryR) of the same compound?
A: Its Mode of inhibiton is “linear mixed”.

Q: For `Cc1ccc(-c2cc(C(=O)NCc3ccccn3)c3cc(Br)ccc3n2)o1` [Compound 5, 6-Bromo-2-(5-methylfuran-2-yl)-N-(pyridin-2-ylmethyl)quinoline-4-carboxamide], which IC50 [1] is on record?
A: The IC50 was 4.7 µM.

Q: What about the EC50 [2] of the same compound?
A: Its EC50 is 18.7 µM.

Q: What about the IC50 [3] of the same compound?
A: Its IC50 is 33.4 µM.

Q: What about the Ki (TryR) of the same compound?
A: The Ki was 2 ± 0.1 µM.

Q: What about the “Inhibitor constants Ki′” value (TryR) of the same compound?
A: The value was 3.0 ± 0.2 µM.

Q: What about the Mode of inhibiton (TryR) of the same compound?
A: Its Mode of inhibiton is “linear mixed”.

Q: For `Cc1ccc(-c2cc(C(=O)NCCN(C)C)c3cc(Cl)ccc3n2)o1` [Compound 8, 6-Chloro-N-(2-(dimethylamino)ethyl)-2-(5-methylfuran-2-yl)quinoline-4-carboxamide], which IC50 [1] is on record?
A: The IC50 was 3.1 µM.

Q: `Cc1ccc(-c2cc(C(=O)NCCN(C)C)c3ccc(Br)cc3n2)o1` [Compound 9, 7-Bromo-N-(2-(dimethylamino)ethyl)-2-(5-methylfuran-2-yl)quinoline-4-carboxamide] was tested. Which IC50 [1] did it give?
A: Its IC50 is 5.7 µM.

Q: How did the IC50 [1] turn out when `Cc1ccc(-c2cc(C(=O)NCCN(C)C)c3cccc(Br)c3n2)o1` [Compound 10, 8-Bromo-N-(2-(dimethylamino)ethyl)-2-(5-methylfuran-2-yl)quinoline-4-carboxamide] was run?
A: Its IC50 is 5.8 µM.

Q: And the EC50 [2]?
A: The EC50 was 19.2 µM.

Q: Which IC50 [1] does the source give for `Cc1ccc(-c2cc(C(=O)NCc3ccccn3)c3ccccc3n2)o1` [Compound 11, 2-(5-Methylfuran-2-yl)-N-(pyridin-2-ylmethyl)quinoline-4-carboxamide] here?
A: Its IC50 is 12.1 µM.

Q: Which IC50 [1] does the source give for `Cc1ccc(-c2cc(C(=O)NCCN(C)C)c3ccccc3n2)o1` [Compound 12, N-(2-(Dimethylamino)ethyl)-2-(5-methylfuran-2-yl)quinoline-4-carboxamide] here?
A: Its IC50 is 14.4 µM.

Q: What about the EC50 [2] of the same compound?
A: The EC50 was 32.1 µM.

Q: Which IC50 [1] does the source give for `Cc1ccc(-c2cc(C(=O)NCc3ccccc3)c3cc(Br)ccc3n2)o1` [Compound 15, N-Benzyl-6-bromo-2-(5-methylfuran-2-yl)quinoline-4-carboxamide] here?
A: Its IC50 is > 100 µM.

Q: How did the IC50 [1] turn out when `CN(C)CCNC(=O)c1cc(-c2ccco2)nc2ccc(Br)cc12` [Compound 20, 6-Bromo-N-(2-(dimethylamino)ethyl)-2-(furan-2-yl)quinoline-4-carboxamide] was run?
A: Its IC50 is 32.4 µM.

Q: For `Cc1ccc(-c2cc(C(=O)NCCN(C)C)c3cc(Br)ccc3n2)s1` [Compound 22, 6-Bromo-N-(2-(dimethylamino)ethyl)-2-(5-methylthiophen-2-yl)quinoline-4-carboxamide], which IC50 [1] is on record?
A: The IC50 was > 100 µM.

Q: With `Cc1ccc(-c2cc(C(=O)NCCc3ccccc3)c3cc(Br)ccc3n2)o1` [Compound 25, 6-bromo-2-(5-methylfuran-2-yl)-N-phenethylquinoline-4-carboxamide] as the compound, how does the IC50 [1] read?
A: The IC50 was > 100 µM.

Q: `Cc1ccc(-c2cc(C(=O)NCCN(C)C)c3cc(F)ccc3n2)o1` [Compound 26, N-(2-(dimethylamino)ethyl)-6-fluoro-2-(5-methylfuran-2-yl)quinoline-4-carboxamide] was tested. Which IC50 [1] did it give?
A: Its IC50 is > 100 µM.
